Experimental data from paper PMC8553517 (ACS infectious diseases, 2021).

Experiments:
[1] = molecular target: recombinant L. donovani CYP51 (Leishmania donovani, UniProt A0A3S7WRS7); assay: Fluorescence-based L. donovani CYP51 inhibition assay; type: biochemical
[2] = test system: intracellular L. donovani; assay: L. donovani-infected macrophage assay; type: cell-based, Leishmania donovani; settings: for IC50: read-out: IC50 against L. donovani; for inhibition at 50 µM: read-out: Inhibition of parasitemia at 50 μM, 50 μM
J774 macrophages = assay: J774 macrophage toxicity assay; type: cell-based, mouse; settings: for IC50: Mus musculus, J774, read-out: IC50 against J774 macrophages
HepG2 cells = assay: HepG2 toxicity assay; type: cell-based; settings: for IC50: Homo sapiens, HepG2, 72 h, read-out: IC50 against HepG2
[3] = Microsomal stability, human liver microsomes; type: in vitro ADME; settings: for remaining at 1 h, 3 μM: human, liver microsomes
[4] = Microsomal stability, mouse liver microsomes; type: in vitro ADME; settings: for remaining at 1 h, 3 μM: mouse, liver microsomes
L. donovani CYP51 = L. donovani CYP51 ligand binding spectra; design: species or system Leishmania donovani; settings: titration of CYP51; absorbance maximum 431 nm, minimum 412–413 nm
Outline: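 Purified N-terminally truncated L. donovani CYP51 (CYP51-32c, His-tagged; purity by SDS-PAGE/anti-His Western blot, CO-difference spectra) at 0.5 µM, titrated in 30 mM potassium phosphate pH 7.4 with 0.1 mM EDTA and 20% glycerol. […], and sample-minus-reference difference spectra were recorded.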

recombinant human CYP3A4 = recombinant human CYP3A4 (Homo sapiens, UniProt P08684); assay: Inhibition of recombinant human CYP3A4; type: in vitro ADME
[5] = test system: L. donovani-infected female BALB/c mice; assay: Murine visceral leishmaniasis model; type: in vivo; settings: 10 mg/kg/day × 5 p.o.
Outline: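 Female BALB/c mice infected with L. donovani; groups of four. Dosing by oral gavage for 5 consecutive days, starting one week post-infection. Test compound was given at 75 or 37.5 mg/kg/day in 50% PEG400/50% water. Reference drug miltefosine was given at 10 mg/kg/day in water. The vehicle control group received PEG-400. Liver parasitemia was determined three days after the final dose, reported as percent reduction (mean ± S.E.M.).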

[6] = Leishmania donovani, Macrophage
[7] = Leishmania donovani, Macrophage, intracellular L. donovani, mean ± S.E.M., n=3
[8] = substrate 3 μM, LC-MS detection

Sequence of recombinant human CYP3A4 (P08684 whole entry): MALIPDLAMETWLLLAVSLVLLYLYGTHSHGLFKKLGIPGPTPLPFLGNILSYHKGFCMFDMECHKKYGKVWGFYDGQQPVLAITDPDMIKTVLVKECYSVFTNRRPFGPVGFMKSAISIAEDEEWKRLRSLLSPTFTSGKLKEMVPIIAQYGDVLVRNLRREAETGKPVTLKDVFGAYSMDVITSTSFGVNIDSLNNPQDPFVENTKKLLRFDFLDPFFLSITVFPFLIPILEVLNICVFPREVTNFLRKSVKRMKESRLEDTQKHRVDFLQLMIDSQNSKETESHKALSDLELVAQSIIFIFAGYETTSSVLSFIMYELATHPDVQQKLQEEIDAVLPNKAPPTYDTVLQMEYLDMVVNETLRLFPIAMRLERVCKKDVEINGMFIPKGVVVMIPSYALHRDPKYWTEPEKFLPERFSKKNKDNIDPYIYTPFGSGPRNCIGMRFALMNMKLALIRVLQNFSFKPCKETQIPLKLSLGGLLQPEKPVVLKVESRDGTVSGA

| IC50 [2, 6] | IC50 [1] | SMILES | IC50 (J774 macrophages) | IC50 (HepG2 cells) | other results |
| --- | --- | --- | --- | --- | --- |
|  |  | CC(C)Oc1cc(NC(=N)c2ccccn2)ccc1-c1ccc(-c2ccc(NC(=N)c3ccccn3)cc2OC(C)C)o1 [Compound 1, reference compound] |  |  | Inhibition of L. donovani CYP51 (in words) ([1]; at concentrations 5–10 times greater than their IC50 against intracellular L. donovani, M.Z. Wang, unpublished observations): weak inhibitors |
| 1.9 ± 0.3 µM | 0.53 ± 0.02 µM | CCOc1cc(NC(=N)c2ccccn2)ccc1OCCCCCCCCn1ccnc1 [Compound 17b, N-(4-((8-(1H-imidazol-1-yl)octyl)oxy)3-ethoxyphenyl) picolinimidamide] | 9 ± 1.3 µM | 13 µM |  |
| 1.3 ± 0.2 µM | 0.18 ± 0.01 µM | N=C(Nc1ccc(OCCCCCCCCn2ccnc2)c(Cl)c1)c1ccccn1 [Compound 9i, N-(4-((8-(1H-imidazol-1-yl)octyl)oxy)-3-chlorophenyl) picolinimidamide] | 6.8 ± 0.7 µM | 7.7 ± 1.5 µM | Fold more potent as inhibitor of L. donovani CYP51 compared to 9h ([1]; compared to 9h): about 2 fold |
|  |  | COc1cc([C@@H]2c3cc4c(cc3[C@H](O)[C@H]3COC(=O)[C@H]23)OCO4)cc(OC)c1OC [Podophyllotoxin, reference compound] | 0.025 ± 0.001 µM |  |  |
| 0.045 ± 0.003 µM |  | C[C@@H]1[C@H](O)[C@@H](C)/C=C/C=C/C=C/C=C/C=C/C=C/C=C/[C@H](O[C@@H]2O[C@H](C)[C@@H](O)[C@H](N)[C@@H]2O)C[C@@H]2O[C@](O)(C[C@@H](O)C[C@@H](O)[C@H](O)CC[C@@H](O)C[C@@H](O)CC(=O)O[C@H]1C)C[C@H](O)[C@H]2C(=O)O [Amphotericin B, reference compound] |  |  |  |
|  | 1.9 ± 0.1 µM | N=C(Nc1ccc(OCCCCCCCCn2cncn2)cc1)c1ccccn1 [Compound 9k, N-(4-((8-(1H-1,2,4-triazol-1-yl)octyl)oxy)phenyl) picolinimidamide] | 36 ± 1 µM | 32 ± 5 µM | inhibition at 12.5 µM ([2]; Leishmania donovani, Macrophage, read-out: Inhibition of parasitemia at 12.5 μM, 12.5 μM, intracellular L. donovani, mean ± S.E.M., n=3): ~50%; Decrease in potency against intracellular L. donovani compared with 9h ([2]; compared with 9h): > 10 fold |
| > 25 µM | 22 µM | N=C(Nc1ccc(OCCCn2ccnc2)cc1)c1ccccn1 [Compound 9c, N-(4-(3-(1H-imidazol-1-yl)propoxy)phenyl) picolinimidamide] | > 50 µM | > 50 µM |  |
| 0.97 ± 0.07 µM | 0.29 ± 0.01 µM | CC(C)Oc1cc(NC(=N)c2ccccn2)ccc1OCCCCCCCCn1ccnc1 [Compound 17c, N-(4-((8-(1H-imidazol-1-yl)octyl)oxy)3-isopropoxyphenyl) picolinimidamide] | 7.8 ± 0.3 µM | 18 ± 1 µM | remaining at 1 h, 3 μM [3]: > 80%; remaining at 1 h, 3 μM [4]: 100% |
|  |  | CCN(CC)CCCC(C)Nc1c2ccc(Cl)cc2nc2ccc(OC)cc12 (centres unmarked) [Quinacrine, reference compound] |  | 5.5 ± 0.7 µM |  |
| 8.8 ± 0.6 µM | 1.3 ± 0.1 µM | N=C(Nc1ccc(OCCCCCCn2ccnc2)cc1)c1ccccn1 [Compound 9g, N-(4-((6-(1H-imidazol-1-yl)hexyl)oxy)phenyl) picolinimidamide] | > 40 µM | 20 ± 3 µM |  |
| > 100 µM | 35 ± 2 µM | N=C(Nc1ccc(OCCn2cncn2)cc1)c1ccccn1 [Compound 9b, N-(4-(2-(1H-1,2,4-triazol-1-yl)ethoxy)phenyl) picolinimidamide] | > 50 µM | > 100 µM |  |
| 1.2 ± 0.1 µM | 0.34 ± 0.01 µM | N=C(Nc1ccc(OCCCCCCCCn2ccnc2)cc1)c1ccccc1 [Compound 9n, N-(4-((8-(1H-imidazol-1-yl)octyl)oxy)phenyl)benzimidamide] | 0.48 ± 0.02 µM | 4.9 ± 1 µM | Increase in potency against J774 cells compared to 9h (J774 macrophages; compared to 9h): 22 fold; Increase in HepG2 activity compared to 9h (HepG2 cells; compared to 9h): 2.4 fold |
| 1 µM | 0.36 ± 0.03 µM | N=C(Nc1ccc(OCCCCCCCCn2ccnc2)cc1)c1ccccn1 [Compound 9h, N-(4-((8-(1H-imidazol-1-yl)octyl)oxy)phenyl) picolinimidamide] | 11 ± 1 µM | 12 ± 3 µM | CYP51 binding spectrum type (L. donovani CYP51): typical Type II binding spectra; IC50 (recombinant human CYP3A4): 0.047 ± 0.003 µM; remaining at 1 h, 3 μM [3]: 100%; Degradation by human liver microsomes (in words) ([3]; over a period of one hour, substrate 3 μM): not degraded |
| 1.7 ± 0.3 µM | 14 ± 1 µM | N=C(Nc1ccc(OCCCCCCCCn2cccc2)cc1)c1ccccn1 [Compound 9m, N-(4-((8-(1H-pyrrol-1-yl)octyl)oxy)phenyl) picolinimidamide] | 11 ± 1 µM | 13 ± 2 µM | Fold less active as a CYP51 inhibitor than 9h ([1]; compared to 9h): 39 fold |
| 2.2 ± 0.3 µM | 0.57 ± 0.01 µM | COc1cc(NC(=N)c2ccccn2)ccc1OCCCCCCCCn1ccnc1 [Compound 17a, N-(4-((8-(1H-imidazol-1-yl)octyl)oxy)3-methoxyphenyl) picolinimidamide] | 16 ± 1 µM | 23 ± 2 µM | remaining at 1 h, 3 μM [3]: 100%; remaining at 1 h, 3 μM [4]: 100% |
|  |  | CCCCCCCCCCCCCCCCOP(=O)([O-])OCC[N+](C)(C)C [Miltefosine, miltefosine, reference compound] |  |  | Reduction of liver infection [5]: 95 ± 2% |
|  |  | COc1cccc2c1C(=O)c1c(O)c3c(c(O)c1C2=O)C[C@@](O)(C(=O)CO)C[C@@H]3O[C@H]1C[C@H](N)[C@H](O)[C@H](C)O1 [Doxorubicin, reference compound] |  | 0.2 ± 0.02 µM |  |
| 1.5 ± 0.4 µM | 0.36 ± 0.01 µM | COc1cc(OCCCCCCCCn2ccnc2)ccc1NC(=N)c1ccccn1 [Compound 24a, N-(4-((8-(1H-imidazol-1-yl)octyl)oxy)-2-methoxyphenyl) picolinimidamide] | 9.3 ± 0.5 µM | 16 ± 2 µM | remaining at 1 h, 3 μM [3]: > 80%; remaining at 1 h, 3 μM [4]: > 80% |
| > 100 µM |  | N=C(NCCCCCCCCn1ccnc1)c1ccccn1 [Compound 28, N-(8-(1H-imidazol-1-yl)octyl)picolinimidamide] |  | > 100 µM |  |
| 1.4 ± 0.2 µM | 0.22 ± 0.01 µM | N=C(Nc1ccc(OCCCCCCCCCCn2ccnc2)cc1)c1ccccn1 [Compound 9l, N-(4-((10-(1H-imidazol-1-yl)decyl)oxy)phenyl) picolinimidamide] | 4.9 ± 0.9 µM | 6.9 ± 1 µM | Human liver microsome t1/2 [3, 8]: 0.95 h; Mouse liver microsome t1/2 [4, 8]: 1.13 h |
| 0.73 ± 0.15 µM | 0.34 ± 0.01 µM | CCOc1cc(OCCCCCCCCn2ccnc2)ccc1NC(=N)c1ccccn1 [Compound 24b, N-(4-((8-(1H-imidazol-1-yl)octyl)oxy)-2-ethoxyphenyl) picolinimidamide] | 6.8 ± 0.1 µM | 12 ± 2 µM | remaining at 1 h, 3 μM [3]: > 80%; remaining at 1 h, 3 μM [4]: 100% |
| 13 ± 5 µM | 4.8 ± 0.1 µM | N=C(Nc1ccc(OCCCCCn2ccnc2)cc1)c1ccccn1 [Compound 9f, N-(4-((5-(1H-imidazol-1-yl)pentyl)oxy)phenyl) picolinimidamide] | > 50 µM | 42 ± 4 µM |  |
| > 50 µM | 21 ± 1 µM | N=C(Nc1ccc(OCCn2ccnc2)cc1)c1ccccn1 [Compound 9a, N-(4-(2-(1H-imidazol-1-yl)ethoxy)phenyl) picolinimidamide] | > 50 µM | > 50 µM |  |
| 2.1 ± 0.2 µM | 0.15 ± 0.01 µM | N=C(Nc1ccc(OCCCCCCCCn2ccnc2)cc1Cl)c1ccccn1 [Compound 9j, N-(4-((8-(1H-imidazol-1-yl)octyl)oxy)-2-chlorophenyl) picolinimidamide] | 8.6 ± 1.2 µM | 8.6 ± 1.2 µM | Fold more potent as inhibitor of L. donovani CYP51 compared to 9h ([1]; compared to 9h): about 2 fold |

| SMILES | IC50 [2, 6] | IC50 [1] | IC50 (J774 macrophages) | IC50 (HepG2 cells) | other results |
| --- | --- | --- | --- | --- | --- |
| N=C(Nc1ccc(OCCCCn2ccnc2)cc1)c1ccccn1 [Compound 9d, N-(4-(4-(1H-imidazol-1-yl)butoxy)phenyl) picolinimidamide] | 18 ± 3 µM | 6.4 ± 0.1 µM | > 50 µM | > 20 µM |  |
| CC[C@@H]([C@H](C)O)n1ncn(-c2ccc(N3CCN(c4ccc(OC[C@@H]5CO[C@@](Cn6cncn6)(c6ccc(F)cc6F)C5)cc4)CC3)cc2)c1=O [Posaconazole, posaconazole, reference compound] |  | 0.059 ± 0.001 µM |  |  | inhibition at 7.5 µM ([2]; Leishmania donovani, Macrophage, read-out: Inhibition of parasitemia at 7.5 μM, 7.5 μM, intracellular L. donovani, mean ± S.E.M., n=3): 47 ± 2% |
| CC(=O)N1CCN(c2ccc(OCC3COC(Cn4ccnc4)(c4ccc(Cl)cc4Cl)O3)cc2)CC1 (centres unmarked) [Ketoconazole, ketoconazole, reference compound] |  | 0.048 ± 0.004 µM |  |  | inhibition at 50 µM [2, 7]: 50 ± 7% |
| OC(Cn1cncn1)(Cn1cncn1)c1ccc(F)cc1F [Fluconazole, fluconazole, reference compound] |  | 0.96 ± 0.03 µM |  |  | inhibition at 50 µM [2, 7]: 16 ± 3% |
| N=C(Nc1ccc(OCCCCn2cncn2)cc1)c1ccccn1 [Compound 9e, N-(4-(4-(1H-1,2,4-triazol-1-yl)butoxy)phenyl) picolinimidamide] | > 100 µM | 89 ± 4 µM | > 50 µM | > 100 µM |  |
